Assays:
[1] = molecular target: T1, Broad substrate specificity ATP-binding cassette transporter ABCG2 (Homo sapiens, UniProt Q9UNQ0); test: Binding affinity to ABCG2 (unknown origin) expressed in HEK293 cells assessed as modulation of 5D3 binding at 5 uM after 45 mins by flow cytometric analysis relative to Ko143; format: cell-based; settings: hek293, 0.75 h
T1 sequence (Q9UNQ0 whole entry): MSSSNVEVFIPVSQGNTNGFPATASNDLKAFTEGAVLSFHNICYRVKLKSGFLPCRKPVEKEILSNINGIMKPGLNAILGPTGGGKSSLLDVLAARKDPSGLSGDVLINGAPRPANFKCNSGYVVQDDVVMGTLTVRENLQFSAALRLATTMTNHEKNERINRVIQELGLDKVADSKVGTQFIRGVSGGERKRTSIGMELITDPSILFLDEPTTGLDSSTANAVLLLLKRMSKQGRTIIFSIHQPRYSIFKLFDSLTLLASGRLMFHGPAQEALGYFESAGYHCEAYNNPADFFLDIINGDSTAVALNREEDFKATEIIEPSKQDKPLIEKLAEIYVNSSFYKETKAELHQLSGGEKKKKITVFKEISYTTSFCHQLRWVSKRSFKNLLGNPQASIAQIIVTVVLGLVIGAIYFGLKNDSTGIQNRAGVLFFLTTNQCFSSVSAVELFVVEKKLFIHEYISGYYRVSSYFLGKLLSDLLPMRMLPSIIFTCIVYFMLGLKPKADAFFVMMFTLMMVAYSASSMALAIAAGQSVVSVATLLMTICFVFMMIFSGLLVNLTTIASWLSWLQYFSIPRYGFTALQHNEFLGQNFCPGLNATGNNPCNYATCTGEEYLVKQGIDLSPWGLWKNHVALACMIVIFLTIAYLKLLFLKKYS
Method in brief: (§1)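 5D3 shift assay on ABCG2-transfected HEK293 cells (0.5 × 10^6 cells/tube) in PBS with 0.5% BSA. Compound at 2 or 5 μM plus 5D3 anti-ABCG2 antibody or isotype control (1 μg/mL), 45 min at 37 °C. Anti-mouse Alexa Fluor 488 secondary (3 μg/mL), 30 min at 37 °C. Binding read by flow cytometry, expressed relative to 2 μM Ko143 (100%). Mean ± SD of ≥3 independent experiments.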

[2] = molecular target: T1, Broad substrate specificity ATP-binding cassette transporter ABCG2; test: Binding affinity to ABCG2 (unknown origin) expressed in HEK293 cells assessed as modulation of 5D3 binding at 2 uM after 45 mins by flow cytometric analysis relative to Ko143; format: cell-based; settings: hek293, 0.75 h; method in brief: as §1
[3] = molecular target: T1, Broad substrate specificity ATP-binding cassette transporter ABCG2; test: Inhibition of human ABCG2 expressed in Sf9 insect cell membranes assessed as inhibition of quercetin-stimulated ATPase activity after 30 mins by colorimetric analysis in presence of sodium orthovanadate; settings: for inhibition (INH): human, sf9, 0.5 h
Method in brief: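 Quercetin (2 μM)-stimulated vanadate-sensitive ATPase assay on cholesterol-loaded ABCG2 Sf9 membranes (10 μg/sample) in Tris/NaCl buffer, pH 8.0. Compound at 0.01, 0.03, 0.5 and 2 μM. ATP-Mg 3.9 mM, 30 min at 37 °C. Released phosphate read colorimetrically at 880 nm. IC50 estimated as 50% inhibition of initial activity; three independent experiments.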

[4] = molecular target: T1, Broad substrate specificity ATP-binding cassette transporter ABCG2; test: Inhibition of human ABCG2 ATPase activity expressed in Sf9 insect cell membranes at 2 uM after 30 mins by colorimetric analysis relative to basal control in presence of sodium orthovanadate; settings: sf9, 0.5 h
Method in brief: (§2)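 Basal vanadate-sensitive ATPase assay on cholesterol-loaded membranes from human ABCG2-expressing Sf9 cells (0.5 mg/mL; 10 μg/sample). Buffer: 50 mM Tris-HCl, 50 mM NaCl, pH 8.0, with azide, ouabain, DTT and EGTA, ± 0.33 mM orthovanadate. Compound at 2 μM, or substrates nilotinib 0.1 μM, quercetin 2 μM, prazosin 20 μM. ATP-Mg 3.9 mM, 30 min at 37 °C. Phosphate read by molybdate/ascorbate at 880 nm.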

ABCG2 [5] = molecular target: T2, ABCG2 (Homo sapiens, UniProt Q9UNQ0); test: Inhibition of ABCG2 in mitoxantrone-selected human H460 cells assessed as reversal of mitoxantrone-resistance at 1 uM after 72 hrs by MTT assay relative to control; format: cell-based; settings: probe mitoxantrone
T2 sequence (Q9UNQ0 whole entry): T1 sequence (Q9UNQ0 whole entry)

ABCG2 [6] = molecular target: T2, ABCG2; test: Inhibition of ABCG2 (unknown origin)-mediated pheophorbide A efflux expressed in HEK293 cells at 1 to 5 uM after 30 mins by flow cytometric analysis relative to control; format: cell-based; settings: HEK293 cells expressing ABCG2, probe pheophorbide A, read-out: Imax
Method in brief: (§3)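 Cells seeded at 1.5 × 10^5 cells/well and grown 48 h were exposed to BODIPY-prazosin (0.2 μM) or pheophorbide A (2 μM) for 30 min at 37 °C with or without compound. After washing and trypsinization, intracellular fluorescence was read by flow cytometry (FL4, ≥10 000 events). Percent inhibition = (C−M)/(Cev−M)×100, where Cev is from ABCG2-negative control cells.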

[7] = molecular target: T1, Broad substrate specificity ATP-binding cassette transporter ABCG2; test: Inhibition of ABCG2 (unknown origin)-mediated BODIPY-prazosin efflux expressed in HEK293 cells at 1 to 5 uM after 30 mins by flow cytometric analysis; format: cell-based; settings: hek293, 0.5 h; method in brief: as §3
[8] = molecular target: Multidrug resistance-associated protein 1 (Homo sapiens, UniProt P33527); test: Inhibition of ABCC1 (unknown origin)-mediated calcein-AM efflux expressed in HEK293 cells at 5 uM after 30 mins by flow cytometric analysis; format: cell-based; settings: hek293, 0.5 h
ABCG2 [9] = molecular target: T2, ABCG2; test: Inhibition of ABCG2 in mitoxantrone-selected human H460 cells assessed as reversal of mitoxantrone-resistance at 0.2 uM after 72 hrs by MTT assay relative to control; format: cell-based; settings: probe mitoxantrone
[10] = molecular target: ATP-dependent translocase ABCB1 (Homo sapiens, UniProt P08183); test: Inhibition of ABCB1 (unknown origin)-mediated rhodamine 123 efflux expressed in mouse NIH/3T3 cells at 5 uM after 30 mins by flow cytometric analysis; format: cell-based; settings: nih/3t3, 0.5 h
ABCG2 [11] = molecular target: T2, ABCG2; test: Inhibition of ABCG2 (unknown origin)-mediated mitoxantrone efflux expressed in HEK293 cells at 5 to 10 uM after 30 mins by flow cytometric analysis relative to control; format: cell-based; settings: HEK293 cells expressing ABCG2, probe mitoxantrone, read-out: Imax
[12] = molecular target: T1, Broad substrate specificity ATP-binding cassette transporter ABCG2; test: Inhibition of ABCG2 (unknown origin)-mediated mitoxantrone efflux expressed in HEK293 cells after 30 mins by flow cytometric analysis; format: cell-based
[13] = molecular target: T1, Broad substrate specificity ATP-binding cassette transporter ABCG2; test: Inhibition of ABCG2-mediated mitoxantrone efflux in mitoxantrone-selected human H460 cells after 30 mins by flow cytometric analysis; format: cell-based
ABCG2 [14] = molecular target: T2, ABCG2; test: Inhibition of ABCG2-mediated mitoxantrone efflux in mitoxantrone-selected human H460 cells at 5 to 10 uM after 30 mins by flow cytometric analysis relative to control; format: cell-based; settings: probe mitoxantrone, read-out: Imax
[15] = molecular target: T1, Broad substrate specificity ATP-binding cassette transporter ABCG2; test: […] expressed in Sf9 insect cell membranes at 0.1 uM after 30 mins by colorimetric analysis relative to basal control in presence of sodium orthovanadate; settings: sf9, 0.5 h; method in brief: as §2
[16] = molecular target: T1, Broad substrate specificity ATP-binding cassette transporter ABCG2; test: […] expressed in Sf9 insect cell membranes at 20 uM after 30 mins by colorimetric analysis relative to basal control in presence of sodium orthovanadate; settings: sf9, 0.5 h; method in brief: as §2

Multidrug resistance-associated protein 1, sequence (P33527 whole entry): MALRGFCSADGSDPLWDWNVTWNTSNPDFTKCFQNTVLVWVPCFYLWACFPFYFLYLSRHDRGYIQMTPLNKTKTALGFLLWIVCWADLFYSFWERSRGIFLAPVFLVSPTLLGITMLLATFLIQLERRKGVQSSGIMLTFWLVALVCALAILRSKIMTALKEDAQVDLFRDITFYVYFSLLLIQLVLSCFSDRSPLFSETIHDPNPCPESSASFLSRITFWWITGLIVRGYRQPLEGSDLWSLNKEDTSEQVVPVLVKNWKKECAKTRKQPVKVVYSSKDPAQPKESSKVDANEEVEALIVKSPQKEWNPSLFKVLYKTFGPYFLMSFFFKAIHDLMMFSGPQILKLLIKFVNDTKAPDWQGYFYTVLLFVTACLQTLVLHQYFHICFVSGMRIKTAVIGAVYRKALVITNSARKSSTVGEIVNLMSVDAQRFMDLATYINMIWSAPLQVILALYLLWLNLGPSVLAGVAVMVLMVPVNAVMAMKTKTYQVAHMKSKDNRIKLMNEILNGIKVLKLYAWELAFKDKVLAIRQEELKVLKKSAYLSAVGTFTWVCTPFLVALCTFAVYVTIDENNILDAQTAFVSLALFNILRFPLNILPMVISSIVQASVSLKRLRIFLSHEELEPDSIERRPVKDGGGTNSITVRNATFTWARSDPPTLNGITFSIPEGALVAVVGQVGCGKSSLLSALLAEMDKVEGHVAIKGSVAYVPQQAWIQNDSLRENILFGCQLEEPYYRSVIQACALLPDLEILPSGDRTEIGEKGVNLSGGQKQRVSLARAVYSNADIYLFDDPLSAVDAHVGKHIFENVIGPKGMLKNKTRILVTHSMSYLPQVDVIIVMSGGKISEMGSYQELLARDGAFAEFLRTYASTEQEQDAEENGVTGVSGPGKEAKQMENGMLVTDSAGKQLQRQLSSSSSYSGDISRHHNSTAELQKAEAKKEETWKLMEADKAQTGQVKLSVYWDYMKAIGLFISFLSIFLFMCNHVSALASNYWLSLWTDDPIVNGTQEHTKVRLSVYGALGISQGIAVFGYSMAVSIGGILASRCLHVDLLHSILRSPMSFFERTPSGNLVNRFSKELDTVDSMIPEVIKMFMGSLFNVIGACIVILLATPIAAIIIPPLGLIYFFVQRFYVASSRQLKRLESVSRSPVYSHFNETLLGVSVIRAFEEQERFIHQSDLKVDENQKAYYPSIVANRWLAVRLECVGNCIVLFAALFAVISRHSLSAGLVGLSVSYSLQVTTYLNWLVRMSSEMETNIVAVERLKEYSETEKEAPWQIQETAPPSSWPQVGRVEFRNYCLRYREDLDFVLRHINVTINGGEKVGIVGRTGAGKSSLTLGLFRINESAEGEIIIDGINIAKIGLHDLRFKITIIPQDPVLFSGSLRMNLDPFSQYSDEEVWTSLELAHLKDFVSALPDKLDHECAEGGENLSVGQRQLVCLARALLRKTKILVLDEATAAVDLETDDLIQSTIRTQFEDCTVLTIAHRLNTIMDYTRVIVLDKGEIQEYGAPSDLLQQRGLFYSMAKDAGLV
ATP-dependent translocase ABCB1, sequence (P08183 whole entry): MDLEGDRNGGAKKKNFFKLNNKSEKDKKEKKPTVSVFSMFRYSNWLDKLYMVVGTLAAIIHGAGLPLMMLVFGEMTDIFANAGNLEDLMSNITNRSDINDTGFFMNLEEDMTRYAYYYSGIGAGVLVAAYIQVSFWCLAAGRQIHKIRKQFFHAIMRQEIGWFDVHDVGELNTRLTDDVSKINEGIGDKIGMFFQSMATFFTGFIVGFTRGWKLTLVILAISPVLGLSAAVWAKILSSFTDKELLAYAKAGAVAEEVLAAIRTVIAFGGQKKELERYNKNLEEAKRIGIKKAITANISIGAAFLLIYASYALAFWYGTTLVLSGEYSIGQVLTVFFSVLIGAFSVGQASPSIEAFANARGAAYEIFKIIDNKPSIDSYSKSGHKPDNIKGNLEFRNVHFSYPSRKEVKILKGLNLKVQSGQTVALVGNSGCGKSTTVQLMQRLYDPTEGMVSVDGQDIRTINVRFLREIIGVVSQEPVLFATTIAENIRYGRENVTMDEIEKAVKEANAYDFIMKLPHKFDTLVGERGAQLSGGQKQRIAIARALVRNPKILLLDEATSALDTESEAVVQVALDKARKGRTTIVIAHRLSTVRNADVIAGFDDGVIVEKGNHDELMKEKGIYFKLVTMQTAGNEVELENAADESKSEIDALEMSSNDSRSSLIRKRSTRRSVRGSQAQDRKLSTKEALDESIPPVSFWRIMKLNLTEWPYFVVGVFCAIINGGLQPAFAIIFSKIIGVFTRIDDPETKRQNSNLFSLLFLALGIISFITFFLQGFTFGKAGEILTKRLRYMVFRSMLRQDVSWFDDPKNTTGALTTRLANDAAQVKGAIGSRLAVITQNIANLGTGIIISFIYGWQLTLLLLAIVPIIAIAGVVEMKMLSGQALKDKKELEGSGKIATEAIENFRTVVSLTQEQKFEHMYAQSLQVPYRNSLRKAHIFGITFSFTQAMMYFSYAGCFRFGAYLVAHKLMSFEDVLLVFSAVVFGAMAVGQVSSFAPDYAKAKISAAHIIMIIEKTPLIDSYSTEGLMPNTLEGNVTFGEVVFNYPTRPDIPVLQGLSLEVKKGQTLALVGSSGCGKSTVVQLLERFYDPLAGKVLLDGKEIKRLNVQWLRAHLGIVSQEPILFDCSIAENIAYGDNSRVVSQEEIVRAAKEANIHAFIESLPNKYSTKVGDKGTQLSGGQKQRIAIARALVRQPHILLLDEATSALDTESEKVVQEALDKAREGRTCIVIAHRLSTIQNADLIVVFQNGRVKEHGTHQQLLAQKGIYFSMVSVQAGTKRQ

Row | SMILES | Activity [1] | Activity [2] | IC50 [3] | inhibition (INH) [3] | inhibition (INH) [4] | inhibition at 72 h, 1 µM (ABCG2 [5]) | Emax at 0.5 h (ABCG2 [6]) | inhibition (INH) [7] | inhibition (INH) [8] | inhibition at 72 h, 0.2 µM (ABCG2 [9]) | inhibition (INH) [10] | Emax at 0.5 h (ABCG2 [11]) | EC50 [12] | EC50 [13] | Emax at 0.5 h (ABCG2 [14]) | fold change (FC) [15] | fold change (FC) [16]
1 | COc1ccc2c(CCNC(=O)c3cc(=O)c4c(OCc5ccc(Br)cc5)cccc4o3)c[nH]c2c1 | 101% | 96.4% | 290 nM | Dose-dependent effect | Active | > 72% | 80% | Active | Not Active | > 50% | Not Active | 97% | 100 nM | 80 nM | 89% | – | –
2 | Cn1cc(CCNC(=O)c2cc(=O)c3c(OCc4ccc(Br)cc4)cccc3o2)c2ccccc21 | 98% | 88.7% | 1100 nM | Dose-dependent effect | Active | > 61% | 80% | Active | Not Active | > 4% | Not Active | 85% | 300 nM | 220 nM | 102% | – | –
3 | Cc1cn(-c2cc(NC(=O)c3ccc(C)c(Nc4nccc(-c5cccnc5)n4)c3)cc(C(F)(F)F)c2)cn1 [NILOTINIB] | – | – | – | – | – | – | – | – | – | – | – | – | – | – | – | 3.2 | –
4 | COc1cc2nc(N3CCN(C(=O)c4ccco4)CC3)nc(N)c2cc1OC [PRAZOSIN] | – | – | – | – | – | – | – | – | – | – | – | – | – | – | – | – | 2.4

Source: ChEMBL document CHEMBL3108696, “Structure-activity relationships of chromone derivatives toward the mechanism of interaction with and inhibition of breast cancer resistance protein ABCG2” (J Med Chem, 2013)
